Source: ChEMBL document CHEMBL4823320, “SAR of novel benzothiazoles targeting an allosteric pocket of DENV and ZIKV NS2B/NS3 proteases” (Bioorg Med Chem, 2021)
pIC50, pKi: −log10 of the molar value. Active and inactive are the calls of the source. The calls are words filed in the database; no cut-off is given here.

Legend:
Huh-7 = experiment: Cytotoxicity against human Huh-7 cells assessed as cell viability after 96 hrs by CellTiter-Glo Luminescent cell viability assay; format: cell-based; settings: huh-7, 96 h
Outline: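 Huh7 cells seeded at 4×10^3 per well and treated one day later with 1.25–40 µM compound or DMSO for 96 h. ATP-based luminescent viability read-out, normalized to untreated cells.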

Zika virus [1] = experiment: Antiviral activity against ZIKV H/PF/2013 infected in human Huh7 cells assessed as decrease in viral RNA expression at 10 uM measured up to 96 hrs by renilla luciferase assay; format: functional, organism-based; settings: Huh-7, time hrs <=96
Outline: (§1)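 Huh7 cells electroporated with in vitro transcribed ZIKV H/PF/2013 subgenomic replicon RNA (Renilla luciferase, coelenterazine substrate). Compound at 10 µM or DMSO is added 4 h post-electroporation in medium with 15 mM HEPES and replenished at 48 h. Lysates are taken at 4, 24, 48, 72 and 96 h and normalized to the 4 h input value. Duplicate reads; mean ± SD, n = 3.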

Nonstructural protein 3 = Nonstructural protein 3 (Zika virus, UniProt A0A024AXB9); experiment: Inhibition of ZIKV NS2B-NS3 protease expressed in Escherichia coli BL21(DE3) using Boc-Gly-Arg-Arg-AMC as substrate by FRET assay
Outline: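 His-tagged ZIKV NS2B/NS3 protease in 50 mM Tris pH 9.0, 20% glycerol, 1 mM CHAPS with 100 µM Boc-Gly-Arg-Arg-AMC. Dilution series 0.01–100 µM, read every 30 s for 10 min at 25 °C. IC50 from a four-parameter fit of hydrolysis rate; mean ± SD of ≥3 independent measurements.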

Genome polyprotein [2] = target: T1, Genome polyprotein (dengue virus type 2, UniProt P29990); experiment: Inhibition of DENV2 NS2B-NS3 protease expressed in Escherichia coli BL21(DE3) using Boc-Gly-Arg-Arg-AMC as substrate by FRET assay
Outline: (§2)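 Recombinant His-tagged NS2B/NS3 protease, expressed in E. coli BL21-Gold (DE3) (1 mM IPTG, 20 °C, 16 h) and purified by Ni affinity and size exclusion. Assayed in 50 mM Tris pH 9.0, 20% glycerol, 1 mM Chaps, with 100 μM Boc-Gly-Arg-Arg-AMC. Fluorescence read every 30 s for 10 min at 25 °C; inhibitor 0.01–100 μM. IC50 from a four-parameter fit of hydrolysis rate; ≥3 independent experiments.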

Trypsin (Homo sapiens) = Trypsin (Homo sapiens) (UniProt P07477+P07478+P35030); experiment: Inhibition of Trypsin (unknown origin) assessed as residual enzyme activity at 20 uM by FRET assay relative to control; format: protein assay
Outline: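 Trypsin in 50 mM Tris pH 8.0, 100 mM NaCl, 5 mM EDTA with 40 µM Z-Phe-Arg-AMC. Compound at 20 µM, read every 30 s for 10 min at 25 °C. Residual activity is relative to DMSO control; mean ± SD, ≥3 independent measurements.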

[3] = target: Prothrombin (Homo sapiens) (UniProt P00734); experiment: Inhibition of Thrombin (unknown origin) assessed as residual enzyme activity at 20 uM by FRET assay relative to control
Outline: (§3)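 Compound at 20 µM, read every 30 s for 10 min at 25 °C. Residual activity is relative to DMSO control; mean ± SD, ≥3 independent measurements.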

[4] = target: Chymotrypsin (Homo sapiens) (UniProt Q99895+P17538+P40313+Q6GPI1); experiment: Inhibition of Chymotrypsin (unknown origin) assessed as residual enzyme activity at 20 uM by FRET assay relative to control; format: protein assay
Outline: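 α-Chymotrypsin in 50 mM Tris pH 8.0, 100 mM NaCl with Succ-Leu-Tyr-AMC. Compound at 20 µM, read every 30 s for 10 min at 25 °C. Residual activity is relative to DMSO control; mean ± SD, ≥3 independent measurements.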

[5] = target: Urokinase-type plasminogen activator (Homo sapiens) (UniProt P00749); experiment: Inhibition of Urokinase plasminogen activator (unknown origin) assessed as residual enzyme activity at 20 uM by FRET assay relative to control
Outline: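 Urokinase plasminogen activator in 50 mM Tris pH 7.4, 50 mM NaCl, 0.5 mM EDTA with 240 µM Z-Gly-Gly-Arg-AMC. Compound at 20 µM, read every 30 s for 10 min at 25 °C. Residual activity is relative to DMSO control; mean ± SD, ≥3 independent measurements.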

[6] = system: Severe acute respiratory syndrome coronavirus 2; experiment: Inhibition of SARS-CoV-2 Main protease assessed as residual enzyme activity at 20 uM by FRET assay relative to control
Outline: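 Compound at 20 μM; fluorescence read every 30 s for 10 min at 25 °C. Residual activity expressed relative to DMSO control; mean of ≥3 independent measurements.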

[7] = Inhibition of Rhodesain (unknown origin) assessed as residual enzyme activity at 20 uM by FRET assay relative to control
Outline: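 Compound at 20 µM, fluorescence read every 30 s for 10 min at 25 °C. Residual activity is relative to DMSO control; mean ± SD, ≥3 independent measurements.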

[8] = target: T2, Sortase A (Staphylococcus aureus) (UniProt Q9S446); experiment: Inhibition of staphylococcus aureus Sortase A protease assessed as residual enzyme activity at 20 uM by FRET assay relative to control; outline: as §3
T2 sequence (whole entry): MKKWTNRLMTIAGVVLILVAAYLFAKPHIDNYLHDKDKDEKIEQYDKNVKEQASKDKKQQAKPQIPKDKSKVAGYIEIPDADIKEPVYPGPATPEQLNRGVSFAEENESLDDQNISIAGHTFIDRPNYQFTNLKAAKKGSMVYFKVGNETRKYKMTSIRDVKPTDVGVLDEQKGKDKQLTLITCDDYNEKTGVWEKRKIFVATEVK

[9] = Chemical stability of compound in tris assay buffer at pH 9 measured after 15 mins by HPLC/MS analysis; format: physicochemical; settings: pH 9, 0.25 h
Outline: (§4)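 Compound incubated in protease assay buffer (Tris pH 9.0) under simulated assay conditions and analysed by HPLC/MS after 15 min, 90 min and 20 h. Stability is the compound peak integral in the 210 nm UV trace as a proportion of the total integral.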

[10] = Chemical stability of compound in tris assay buffer at pH 9 measured after 90 mins by HPLC/MS analysis; format: physicochemical; settings: pH 9, 1.5 h; outline: as §4
[11] = Chemical stability of compound in tris assay buffer at pH 9 measured after 20 hrs by HPLC/MS analysis; format: physicochemical; settings: pH 9, 20 h; outline: as §4
[12] = Chemical stability of compound in cell culture conditions at pH 7.4 HEPES buffer measured after 15 mins by HPLC/MS analysis; format: physicochemical; settings: read-out: Stabilty
Outline: (§5)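 Compound incubated under simulated cell-assay conditions (HEPES pH 7.4) and analysed by HPLC/MS after 15 min, 90 min and 20 h. Stability is the compound peak integral in the 210 nm UV trace as a fraction of the total integral.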

[13] = Chemical stability of compound in cell culture conditions at pH 7.4 HEPES buffer measured after 90 mins by HPLC/MS analysis; format: physicochemical; settings: read-out: Stabilty; outline: as §5
[14] = Chemical stability of compound in cell culture conditions at pH 7.4 HEPES buffer measured after 20 hrs by HPLC/MS analysis; format: physicochemical; settings: read-out: Stabilty; outline: as §5
dengue virus type 2 = experiment: Antiviral activity against DENV2 New Guinea C infected in human Huh7 cells assessed as decrease in viral RNA expression at 10 uM measured up to 72 hrs by firefly luciferase assay; format: functional, organism-based; settings: Huh-7, time hrs <=72
Outline: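 Huh7 cells electroporated with in vitro transcribed DENV2 NGC subgenomic replicon RNA (firefly luciferase), 4×10^6 cells per 10 µg RNA. Compound at 10 µM or DMSO is added 4 h post-electroporation in medium with 15 mM HEPES and replenished at 48 h. Lysates are taken at 4–96 h and replication is expressed relative to the 4 h input value. Duplicate luminometer reads; mean ± SD, n = 3.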

[15] = Inhibition of DENV2 NS2B-NS3 protease T120A/N167Q mutant expressed in Escherichia coli BL21(DE3) using Boc-Gly-Arg-Arg-AMC as substrate by FRET assay; design: species or system dengue virus type 2; outline: as §2
Genome polyprotein [16] = target: T1, Genome polyprotein; experiment: Binding affinity to DENV2 NS2B-NS3 protease by Dixon plot analysis
Outline: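 Fluorogenic DENV2 NS2B/NS3 assay run in 50 mM Tris pH 9.0, 20% glycerol, 1 mM Chaps, with IC50 determined at several Boc-Gly-Arg-Arg-AMC concentrations (50–200 μM). Kinetic fluorescence read at 25 °C for 10 min. Mode of inhibition assessed and apparent Ki derived by Dixon plot analysis.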

Zika virus [17] = experiment: Antiviral activity against ZIKV H/PF/2013 infected in human Huh7 cells assessed as decrease in viral RNA expression at 10 uM measured up to 72 hrs by renilla luciferase assay; format: functional, organism-based; settings: Huh-7, time hrs <=72; outline: as §1
[18] = target: T3, Nonstructural protein 3 (Zika virus) (UniProt A0A024AXB9); experiment: Inhibition of ZIKV NS2B-NS3 protease expressed in Escherichia coli BL21(DE3) using Boc-Gly-Arg-Arg-AMC as substrate at 100 uM by FRET assay
Outline: (§6)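 His-tagged NS2B/NS3 protease, purified by Ni affinity and size exclusion, in 50 mM Tris pH 9.0, 20% glycerol, 1 mM CHAPS with 100 µM Boc-Gly-Arg-Arg-AMC. Fluorescence is read every 30 s for 10 min at 25 °C. Percent inhibition is at a single inhibitor concentration of 20, 100 or 200 µM; ≥3 independent measurements.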

[19] = target: Genome polyprotein (dengue virus type 2) (UniProt P29990); experiment: Inhibition of DENV2 NS2B-NS3 protease expressed in Escherichia coli BL21(DE3) using Boc-Gly-Arg-Arg-AMC as substrate at 100 uM by FRET assay; outline: as §6
[20] = target: T3, Nonstructural protein 3 (Zika virus); experiment: Inhibition of ZIKV NS2B-NS3 protease expressed in Escherichia coli BL21(DE3) using Boc-Gly-Arg-Arg-AMC as substrate at 200 uM by FRET assay; outline: as §6
[21] = target: Genome polyprotein (dengue virus type 2) (UniProt P29990); experiment: Inhibition of DENV2 NS2B-NS3 protease expressed in Escherichia coli BL21(DE3) using Boc-Gly-Arg-Arg-AMC as substrate at 200 uM by FRET assay; outline: as §6

| Structure (SMILES) | Activity (Huh-7) | pIC50 (Nonstructural protein 3) | pIC50 (Genome polyprotein [2]) | Activity (Trypsin (Homo sapiens)) [%] | Activity [3] [%] | Activity [4] [%] | Activity [5] [%] | Activity [6] [%] | Activity [7] [%] | Activity [8] [%] | Stabilty [9] [%] | Stabilty [10] [%] | Stabilty [11] [%] | remaining at 0.25 h [12] [%] | remaining at 1.5 h [13] [%] | remaining at 20 h [14] [%] | Activity (dengue virus type 2) | inhibition [20] | inhibition [21] | other results |
| --- | --- | --- | --- | --- | --- | --- | --- | --- | --- | --- | --- | --- | --- | --- | --- | --- | --- | --- | --- | --- |
| O=C(Nc1nc2cc(O)c(O)cc2s1)c1ccc(I)cc1 | Non-Toxic | 6.17 | 5.36 | 94 | 65 | 79 | 100 | 89 | 77 | 74 | 83 | 83 | 83 | 95 | 95 | 95 | Active | – | – | Activity (Zika virus [1]): Active; pIC50 [15]: 5.10; pKi (Genome polyprotein [16]): 5.12 |
| O=C(Nc1ccccc1)c1cc2cc(O)c(O)cc2o1 | Non-Toxic | 5.98 | 6.16 | 96 | 97 | 58 | 91 | 52 | 93 | 64 | 83 | 83 | 83 | 95 | 95 | 95 | Active | – | – | Activity (Zika virus [1]): Active; pIC50 [15]: 6.14 |
| COc1cc2nc(NC(=O)c3ccc(I)cc3)sc2cc1OC | – | – | – | – | – | – | – | – | – | – | – | – | – | – | – | – | Active | – | – | – |
| COc1cc2nc(NC(=O)C(c3ccccc3)c3ccccc3)sc2cc1OC | – | – | – | – | – | – | – | – | – | – | – | – | – | – | – | – | Active | – | – | Activity (Zika virus [17]): inactive |
| O=C(Nc1ccccc1)c1cc2c(O)cc(O)cc2o1 | – | – | – | – | – | – | – | – | – | – | – | – | – | – | – | – | – | – | – | inhibition [18]: 62%; inhibition [19]: 51% |
| O=C(Nc1ccccc1)c1cc2cc(O)ccc2o1 | – | – | – | – | – | – | – | – | – | – | – | – | – | – | – | – | – | inactive | inactive | – |
| O=C(Nc1ccccc1)c1cc2ccc(O)cc2o1 | – | – | – | – | – | – | – | – | – | – | – | – | – | – | – | – | – | inactive | inactive | – |
| Nc1cc2cc(C(=O)Nc3ccccc3)oc2cc1O | – | – | – | – | – | – | – | – | – | – | – | – | – | – | – | – | – | 52% | 34% | – |
| O=C(Nc1nc2cc(O)c(O)cc2s1)C(c1ccccc1)c1ccccc1 | Non-Toxic | 6.02 | 4.95 | 85 | 95 | 96 | 62 | 77 | 86 | 73 | 83 | 83 | 83 | 95 | 95 | 95 | Active | – | – | – |
| O=C(Nc1ccccc1)c1cc2cc([N+](=O)[O-])c(O)cc2o1 | – | – | – | – | – | – | – | – | – | – | – | – | – | – | – | – | – | 48% | 19% | – |
